From ChEMBL document CHEMBL1156480, “Insensitivity to Abeta42-lowering nonsteroidal anti-inflammatory drugs and gamma-secretase inhibitors is common among aggressive presenilin-1 mutations” (J Biol Chem, 2007)

Legend:
[1] = test system: Mus musculus; test: Reduction of amyloid beta42 level in Swedish APP and human PS1-L166P APPPS1 transgenic mouse brain at 10 mg/kg, po after 3 hrs by ELISA relative to control; type: functional; design: scale not given: the % may be the effect or the level left
How it was run: (§1)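 Mice given one oral 10 mg/kg dose in 0.5% tylose, or vehicle alone; the lines cover 5-month-old Tg2576 (Swedish APP) mice and 2-month-old APPPS1 (Swedish APP + human PS1-L166P, Thy-1 promoter) mice. Killed 3 h post-dose. Brain homogenized in Tris buffer with 0.2% Triton X-100 and spun 1 h at 200,000 x g. Soluble supernatant Abeta40 (6E10 capture) and Abeta42 measured by sandwich ELISA. n = 4–6, paired t-test.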

[2] = test system: CHO; test: Reduction of human PS1 delta exon9 mutant-induced amyloid beta42 level in CHO cells overexpressing human APP751 at 0.5 nM after 24 hrs by liquid phase electrochemiluminescence assay relative to control; type: cell-based; design: scale not given: the % may be the effect or the level left
[3] = test system: Mus musculus; test: Reduction of amyloid beta-40 level in Tg2576 mouse brain at 10 mg/kg, po after 3 hrs by ELISA relative to control; type: functional; design: scale not given: the % may be the effect or the level left; how it was run: as §1
[4] = test system: Mus musculus; test: Reduction of amyloid beta-40 level in Swedish APP and human PS1-L166P APPPS1 transgenic mouse brain at 10 mg/kg, po after 3 hrs by ELISA; type: functional; how it was run: as §1
[5] = test system: Presenilin-1 (Homo sapiens), P49768 [L166P]; test: Reduction of human PS1 L166P mutant-induced amyloid beta40 level in CHO cells overexpressing human APP751 at 0.5 nM after 24 hrs by liquid phase electrochemiluminescence assay relative to control; type: cell-based; design: scale not given: the % may be the effect or the level left
How it was run: (§2)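 APP751 CHO cells stably expressing PS1-ΔExon9, PS1-L166P or PS1-WT, cultured in parallel in serum-containing medium. Treated 24 h with increasing γ-secretase inhibitor concentrations or DMSO. Conditioned-media Abeta40/Abeta42 quantified by LPECL against synthetic peptide standards (16–2000 pg/ml). Duplicates normalized to DMSO. n = 3, one-way ANOVA with Dunnett's test versus PS1-WT.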

[6] = test system: CHO; test: Reduction of human PS1 delta exon9 mutant-induced amyloid beta42 level in CHO cells overexpressing human APP751 at 0.1 nM after 24 hrs by liquid phase electrochemiluminescence assay relative to control; type: cell-based; design: scale not given: the % may be the effect or the level left
[7] = test system: Mus musculus; test: Reduction of amyloid beta-40 level in Swedish APP and human PS1-L166P APPPS1 transgenic mouse brain at 10 mg/kg, po after 3 hrs by ELISA relative to control; type: functional; design: scale not given: the % may be the effect or the level left; how it was run: as §1
[8] = test system: Presenilin-1 (Homo sapiens), P49768 [L166P]; test: Reduction of human PS1 L166P mutant-induced amyloid beta40 level in CHO cells overexpressing human APP751 at 0.2 nM after 24 hrs by liquid phase electrochemiluminescence assay relative to control; type: cell-based; design: scale not given: the % may be the effect or the level left; how it was run: as §2
[9] = test system: CHO; test: Reduction of human PS1 delta exon9 mutant-induced amyloid beta-40 level in CHO cells overexpressing human APP751 at 0.1 nM after 24 hrs by liquid phase electrochemiluminescence assay relative to control; type: cell-based; design: scale not given: the % may be the effect or the level left; how it was run: as §2
[10] = test system: Presenilin-1 (Homo sapiens), P49768 [L166P]; test: Reduction of human PS1 L166P mutant-induced amyloid beta42 level in CHO cells overexpressing human APP751 at 0.2 nM after 24 hrs by liquid phase electrochemiluminescence assay relative to control; type: cell-based; design: scale not given: the % may be the effect or the level left; how it was run: as §2
[11] = Reduction of human PS1 delta exon9 mutant-induced amyloid beta-42 level in CHO cells overexpressing human APP751after 24 hrs by liquid phase electrochemiluminescence assay relative to control; type: cell-based
[12] = biological target: Presenilin-1 (Homo sapiens) (UniProt P49768); test: Reduction of human wild type PS1-induced amyloid beta-40 level in CHO cells overexpressing human APP751 at 0.1 nM after 24 hrs by liquid phase electrochemiluminescence assay relative to control; type: cell-based; design: scale not given: the % may be the effect or the level left
[13] = test system: Presenilin-1 (Homo sapiens), P49768 [L166P]; test: Reduction of human PS1 L166P mutant-induced amyloid beta42 level in CHO cells overexpressing human APP751 at 0.5 nM after 24 hrs by liquid phase electrochemiluminescence assay relative to control; type: cell-based; design: scale not given: the % may be the effect or the level left; how it was run: as §2
[14] = test system: Presenilin-1 (Homo sapiens), P49768 [L166P]; test: Reduction of human PS1 L166P mutant-induced amyloid beta-40 level in CHO cells overexpressing human APP751 at 0.1 nM after 24 hrs by liquid phase electrochemiluminescence assay relative to control; type: cell-based; design: scale not given: the % may be the effect or the level left; how it was run: as §2
[15] = test system: Mus musculus; test: Reduction of amyloid beta-42 level in Swedish APP and human PS1-L166P APPPS1 transgenic mouse brain at 10 mg/kg, po after 3 hrs by ELISA; type: functional; how it was run: as §1
[16] = test system: Mus musculus; test: Reduction of amyloid beta-42 level in Tg2576 mouse brain at 10 mg/kg, po after 3 hrs by ELISA relative to control; type: functional; design: scale not given: the % may be the effect or the level left; how it was run: as §1
[17] = Reduction of human PS1 delta exon9 mutant-induced amyloid beta-40 level in CHO cells overexpressing human APP751after 24 hrs by liquid phase electrochemiluminescence assay relative to control; type: cell-based
[18] = biological target: Presenilin-1 (Homo sapiens) (UniProt P49768); test: Reduction of human wild type PS1-induced amyloid beta42 level in CHO cells overexpressing human APP751 at 0.2 nM after 24 hrs by liquid phase electrochemiluminescence assay relative to control; type: cell-based; design: scale not given: the % may be the effect or the level left
[19] = test system: Mus musculus; test: Reduction of amyloid beta-42 level in Tg2576 mouse brain at 10 mg/kg, po after 3 hrs by ELISA; type: functional; how it was run: as §1
[20] = test system: Presenilin-1 (Homo sapiens), P49768 [L166P]; test: Reduction of human PS1 L166P mutant-induced amyloid beta42 level in CHO cells overexpressing human APP751 at 0.1 nM after 24 hrs by liquid phase electrochemiluminescence assay relative to control; type: cell-based; design: scale not given: the % may be the effect or the level left; how it was run: as §2
[21] = biological target: Presenilin-1 (Homo sapiens) (UniProt P49768); test: Reduction of human wild type PS1-induced amyloid beta40 level in CHO cells overexpressing human APP751 at 0.5 nM after 24 hrs by liquid phase electrochemiluminescence assay relative to control; type: cell-based; design: scale not given: the % may be the effect or the level left
[22] = test system: Mus musculus; test: Reduction of amyloid beta40 level in Tg2576 mouse brain at 10 mg/kg, po after 3 hrs by ELISA; type: functional; how it was run: as §1
[23] = biological target: Presenilin-1 (Homo sapiens) (UniProt P49768); test: Reduction of human wild type PS1-induced amyloid beta-42 level in CHO cells overexpressing human APP751 at 0.5 nM after 24 hrs by liquid phase electrochemiluminescence assay relative to control; type: cell-based; design: scale not given: the % may be the effect or the level left
[24] = biological target: Presenilin-1 (Homo sapiens) (UniProt P49768); test: Reduction of human wild type PS1-induced amyloid beta-40 level in CHO cells overexpressing human APP751 at 0.2 nM after 24 hrs by liquid phase electrochemiluminescence assay relative to control; type: cell-based; design: scale not given: the % may be the effect or the level left
[25] = biological target: Presenilin-1 (Homo sapiens) (UniProt P49768); test: Reduction of human wild type PS1-induced amyloid beta42 level in CHO cells overexpressing human APP751 at 0.1 nM after 24 hrs by liquid phase electrochemiluminescence assay relative to control; type: cell-based; design: scale not given: the % may be the effect or the level left
[26] = test system: CHO; test: Reduction of human PS1 delta exon9 mutant-induced amyloid beta42 level in CHO cells overexpressing human APP751 at 0.2 nM after 24 hrs by liquid phase electrochemiluminescence assay relative to control; type: cell-based; design: scale not given: the % may be the effect or the level left
[27] = test system: CHO; test: Reduction of human PS1 delta exon9 mutant-induced amyloid beta-40 level in CHO cells overexpressing human APP751 at 0.2 nM after 24 hrs by liquid phase electrochemiluminescence assay relative to control; type: cell-based; design: scale not given: the % may be the effect or the level left; how it was run: as §2
[28] = test system: CHO; test: Reduction of human PS1 delta exon9 mutant-induced amyloid beta40 level in CHO cells overexpressing human APP751 at 0.5 nM after 24 hrs by liquid phase electrochemiluminescence assay relative to control; type: cell-based; design: scale not given: the % may be the effect or the level left

C[C@H](NC(=O)[C@@H](O)c1cc(F)cc(F)c1)C(=O)N[C@@H]1C(=O)N(C)c2ccccc2-c2ccccc21
Activity [1]: 17.1%
Activity [2]: 26.5%
Activity [3]: 85%
Activity [4]: 0.42 pmol/g
Activity [5]: 11.7%
Activity [6]: 94.4%
Activity [7]: 81.2%
Activity [8]: 36.2%
Activity [9]: 92.6%
Activity [10]: 57.7%
EC50 [11]: 0.352 nM
Activity [12]: 64.2%
Activity [13]: 28.7%
Activity [14]: 66.6%
Activity [15]: 2.9 pmol/g
Activity [16]: 89%
EC50 [17]: 0.358 nM
Activity [18]: 18.8%
Activity [19]: 0.21 pmol/g
Activity [20]: 85.2%
Activity [21]: 5.6%
Activity [22]: 1.23 pmol/g
Activity [23]: 4.75%
Activity [24]: 15.8%
Activity [25]: 71%
Activity [26]: 72%
Activity [27]: 72.9%
Activity [28]: 26.7%
